Measured values: ChEMBL document CHEMBL3600329, “Synthesis, biological profiling and mechanistic studies of 4-aminoquinoline-based heterodimeric compounds with dual trypanocidal-antiplasmodial activity” (Bioorg Med Chem, 2015)

What was measured:
[1] = Selectivity index, ratio of IC50 for rat L6 cells to IC50 for chloroquine-resistant Plasmodium falciparum K1; type: toxicity, cell-based; conditions: read-out: Ratio IC50
In short: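 IC50 ratio, L6 over P. falciparum K1. L6 cells seeded at 1×10^4 mL⁻¹ with compound, 6 days at 37 °C, resazurin added, fluorescence after 8 h. Parasites in A+ erythrocytes (2.5% haematocrit, 1% parasitaemia) with twofold dilutions, 48 h at 37 °C in low-oxygen gas; growth read by LDH activity at 550 nm.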

L6 = assay: Cytotoxicity against rat L6 cells assessed as inhibition of cell growth after 6 days by Spectramax fluorescence plate reader analysis; type: cell-based; conditions: L6, 144 h
In short: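 L6 rat skeletal myoblasts seeded at 1×10^4 mL⁻¹ in growth medium containing a range of compound concentrations, incubated 6 days at 37 °C; resazurin added, fluorescence read after a further 8 h. IC50 = concentration inhibiting growth by 50%; mean of triplicate experiments ± SEM.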

[2] = Inhibition of beta-haematin formation by microplate reader analysis relative to hemin; type: physicochemical
In short: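 Haemin chloride (8 mM stock in DMSO) mixed with serial compound dilutions (0.5-32 mM) in 25% DMSO; formation initiated with 8 M acetate buffer pH 5.0, 18 h at 37 °C. Pellets washed with DMSO, β-haematin dissolved in 0.1 M NaOH, OD 400 nm read versus drug-free controls; BHIA50 expressed as compound equivalents relative to haemin, by linear regression.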

Trypanosoma brucei [3] = assay: Selectivity index, ratio of IC50 for inhibition of Trypanosoma brucei recombinant Trypanothione reductase to IC50 for trypanocidal activity against bloodstream form of Trypanosoma brucei 221
Trypanothione reductase = Trypanothione reductase (Trypanosoma brucei brucei, UniProt P39051); assay: Inhibition of Trypanosoma brucei recombinant Trypanothione reductase assessed as decrease in (T[SH]2) formation using trypanothione disulfide as substrate after 15 mins by colorimetric analysis
Trypanosoma brucei [4] = assay: Trypanocidal activity against bloodstream form of Trypanosoma brucei 221 assessed as inhibition of parasite growth at pH 7.4 after 48 hrs by Spectramax plate reader analysis; type: functional, organism-based; conditions: Trypanosoma brucei, 221, 48 h
In short: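 Bloodstream-form T. brucei strain 221 grown at 37 °C in modified Iscove's medium; log-phase cells diluted to 0.25 × 10^5 mL⁻¹, exposed to a range of compound concentrations in triplicate at 37 °C. Resazurin added after 48 h, read after a further 16 h. IC50 and IC90 = concentrations inhibiting growth 50% and 90%; mean of triplicate experiments ± SEM.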

Plasmodium falciparum = assay: Antiplasmodial activity against chloroquine-resistant Plasmodium falciparum K1 infected in human A+ erythrocytes assessed as inhibition of parasite growth after 48 hrs by LDH assay; type: functional, organism-based; conditions: K1, 48 h
In short: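 Ring-stage cultures in human A+ erythrocytes (RPMI 1640, A+ serum, D-glucose), 2.5% haematocrit, 1% parasitaemia; twofold serial dilutions in duplicate, DMSO ≤0.5% final. 48 h at 37 °C under 93% N2/3% O2/4% CO2. Growth read as lactate dehydrogenase activity (APAD, lactate, diaphorase, NBT; 550 nm); % inhibition vs controls; IC50 by linear regression; mean of triplicate experiments.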

[5] = Selectivity index, ratio of IC50 for rat L6 cells to IC50 for bloodstream form of Trypanosoma brucei 221; type: toxicity, cell-based; conditions: read-out: Ratio IC50
In short: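 IC50 ratio, L6 over T. brucei. L6 cells seeded at 1×10^4 mL⁻¹ with compound, 6 days at 37 °C, then resazurin, 8 h more, fluorescence read. Log-phase bloodstream T. brucei 221 in modified Iscove's medium at 0.25 × 105 mL⁻¹, compound range in triplicate, 37 °C; resazurin at 48 h, read after 16 h more.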

Trypanothione reductase, sequence (P39051 whole entry): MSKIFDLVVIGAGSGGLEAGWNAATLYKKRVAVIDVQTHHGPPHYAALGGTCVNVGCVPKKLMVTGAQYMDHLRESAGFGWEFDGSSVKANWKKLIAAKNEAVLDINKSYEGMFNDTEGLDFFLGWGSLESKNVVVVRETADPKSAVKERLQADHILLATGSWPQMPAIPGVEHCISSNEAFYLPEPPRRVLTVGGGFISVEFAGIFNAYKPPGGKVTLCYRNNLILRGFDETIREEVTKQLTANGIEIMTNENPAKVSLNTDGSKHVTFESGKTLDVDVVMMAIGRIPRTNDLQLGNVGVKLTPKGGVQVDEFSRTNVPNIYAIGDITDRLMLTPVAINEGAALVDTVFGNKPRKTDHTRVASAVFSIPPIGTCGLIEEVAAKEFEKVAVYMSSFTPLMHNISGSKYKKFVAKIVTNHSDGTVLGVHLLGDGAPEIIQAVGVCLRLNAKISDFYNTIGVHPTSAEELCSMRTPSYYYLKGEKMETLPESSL

Structure (SMILES) | selectivity ratio [1] | IC50 (L6) | IC50 [2] | Ratio IC50 (Trypanosoma brucei [3]) | IC50 (Trypanothione reductase) | IC50 (Trypanosoma brucei [4]) | IC90 (Trypanosoma brucei [4]) | IC50 (Plasmodium falciparum) | selectivity ratio [5]
CC1=CC2Cc3nc4cc(Cl)ccc4c(NCCCCCCCCNc4c5c(nc6ccccc46)CCCC5)c3C(C1)C2 (centres undefined) | 2.8 | 1110 nM | 0.19 equiv | 6 | 870 nM | 150 nM | 290 nM | 390 nM | 7.4
CC1=CC2Cc3nc4cc(Cl)ccc4c(N)c3C(C1)C2 (centres undefined) [HUPRINE Y] | – | – | > 4 equiv | 8.2 | 5000 nM | – | – | – | –
COc1cc2c(cc1OC)CC(CC1CCN(CCCNc3c4c(nc5cc(Cl)ccc35)CC3C=C(C)CC4C3)CC1)C2 (centres undefined) | – | 2060 nM | 0.42 equiv | 29 | 4880 nM | 170 nM | 350 nM | – | 12
